Assay outcomes deposited in PubChem BioAssay by Johns Hopkins Ion Channel Center.
KCNQ1 block: human KCNQ1 channel inhibition | hit rate 1.3% among 310,000 | P51787 | B-score at 10 µM | AID 2642 | CHO-K1 KCNQ1, FluxOR thallium flux fluorescence; stronger effect = higher value;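 active = compounds whose thallium flux B-score, printed positive for inhibition, exceeds three library SD while starting fluorescence stays within three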;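 also: channel opened by potassium depolarization with thallium stimulus after 20 min compound exposure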
hERG rescue: compounds protecting human hERG from proarrhythmic drug block; activation (rescue from dofetilide block), less the hit threshold, % at 10 µM; hit rate 0.51% among 310,000; Q12809; CHO-hERG, FluxOR thallium flux, dofetilide IC70 present; AID 1511;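 active = activation above the mean of controls blocked by dofetilide plus 5 SD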;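 also: thallium influx through hERG after potassium depolarization seen as dye fluorescence rise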
KCNQ1 pot: potentiates or activates the human KCNQ1 potassium channel | P51787 | hit rate 0.35% among 310,000 | B-score at 10 µM | CHO-K1 KCNQ1, thallium flux FluxOR fluorescence; stronger effect = higher value | AID 2648;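 active = fluorescence ratio B-score, a plate-corrected score, at least three library SD, with initial intensity B-score within 5 SD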
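Assay system: CHO-K1 cells stably expressing KCNQ1; Medium: assay buffer with matched DMSO; Also added: K+/Tl+ depolarizing stimulus; Dosing: single dose; Timing: dye 90 min, compound 20 min, room temperature; Measured by: kinetic FluxOR thallium fluorescence, 10-s 1-Hz baseline, 110-s post-stimulus read; Read-out: peak-minus-minimum fluorescence over initial fluorescence, negative-control normalized, B-scored.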
KCNK3 block: human KCNK3 channel inhibition, primary screen; hit rate 0.84% among 340,000; AID 602410; CHO-KCNK3 thallium flux, FluxOR fluorescence; stronger effect = lower value; B-score at 10 µM;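 active = B-score under library mean minus 4 SD, starting fluorescence ratio at most library mean plus 5 SD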;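 also: more negative B-score means stronger inhibition of thallium flux through KCNK3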
Target sequence (O14649 whole entry, looked up): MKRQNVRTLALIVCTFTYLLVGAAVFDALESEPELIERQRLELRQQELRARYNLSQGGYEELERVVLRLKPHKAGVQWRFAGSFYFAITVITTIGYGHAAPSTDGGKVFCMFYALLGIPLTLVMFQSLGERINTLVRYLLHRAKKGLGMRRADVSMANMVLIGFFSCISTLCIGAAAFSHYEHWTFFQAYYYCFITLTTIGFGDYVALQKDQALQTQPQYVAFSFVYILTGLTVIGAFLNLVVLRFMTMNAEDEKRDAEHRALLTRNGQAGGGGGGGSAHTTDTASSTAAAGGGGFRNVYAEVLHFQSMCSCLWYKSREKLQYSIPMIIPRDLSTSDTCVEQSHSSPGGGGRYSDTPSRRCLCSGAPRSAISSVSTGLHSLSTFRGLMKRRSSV
Kir21 block: inhibitors of mouse Kir2.1 inward-rectifier potassium channel; HEK293-Kir2.1, FluxOR thallium flux fluorescence; stronger effect = lower value; B-score at 10 µM; hit rate 0.85% among 310,000; AID 1672;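 active = fluorescence ratio B-score at or below minus 3 SD of library scores, with starting-brightness B-score within 2 SD, cut at about -4.2 in these data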;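 also: channel flux triggered by added potassium and thallium sulfate stimulus; B-score of peak minus minimum fluorescence over baseline after thallium stimulus; more negative B-score means stronger Kir2.1 block with less thallium influx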
KCNK9 inh-1: human KCNK9 channel inhibition; Q9NPC2; HEK293 KCNK9, FluxOR thallium flux fluorescence; stronger effect = lower value; B-score at 10 µM; hit rate 1.2% among 310,000; AID 488922;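 active = ratio B-score over 3 SD below the library mean, with starting fluorescence within 5 SD of its mean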;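 also: negative B-score means less thallium flux so channel inhibition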
hERG ctr: counter-screen for Kir2.1 inhibitors: effect on human hERG. inhibition, % at 10 µM. hERG-expressing cells, thallium flux. shares compounds with Kir21 block. hit rate 20% among 320. AID 2236;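 also: host cells are CHO cells stably expressing hERG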
KCNK9 inh-2: human KCNK9 off-target activity of Kir2.1 blockers; shares compounds with Kir21 block; KCNK9-expressing cells, ion flux inhibition; inhibition, % at 10 µM; hit rate 5% among 320; AID 2329
Kir21 ephys inh: inhibitors of mouse Kir2.1 potassium channel. shares compounds with Kir21 block. Kir2.1 cells, automated patch-clamp current inhibition. inhibition, % at 25 µM. hit rate 71% among 320
Numbers without * were called inactive. In the library only some 3.7% were active in any assay of this set; here they are far more common. Unless noted, no rule for the calls is given here.

For Cc1cc(C)nc(SCCCNCc2ccc(Br)cc2)n1 the results were KCNQ1 block inactive, hERG rescue -13, KCNQ1 pot inactive, KCNK3 block inactive, Kir21 block -7.1*, KCNK9 inh-1 inactive, hERG ctr inactive, KCNK9 inh-2 inactive and Kir21 ephys inh 44%*.
Screening CCc1ccc(-c2nc(SCC(=O)c3c(N)n(C4CC4)c(=O)[nH]c3=O)n[nH]2)cc1 returned KCNK3 block inactive.
O=S(=O)(c1ccc(Cl)cc1)N1CCSC1c1ccco1 (stereo unspecified) was read as KCNQ1 block inactive, hERG rescue -9, KCNQ1 pot inactive, KCNK3 block inactive, Kir21 block -6.5*, KCNK9 inh-1 inactive, hERG ctr inactive, KCNK9 inh-2 inactive and Kir21 ephys inh 21%*.
For O=C(COC(=O)C1CC1)NCCc1ccccc1 the results were KCNK3 block inactive.
COc1cc(C)ccc1OCCCCNCc1ccccc1 was read as KCNQ1 block inactive, hERG rescue -4, KCNQ1 pot inactive, KCNK3 block inactive, Kir21 block -5.8*, KCNK9 inh-1 inactive, hERG ctr inactive, KCNK9 inh-2 inactive and Kir21 ephys inh 37%*.
CCCCCCCn1c(=N)n(CC(O)c2ccco2)c2ccccc21 (stereo unspecified) was read as KCNQ1 block inactive, hERG rescue -13, KCNQ1 pot inactive, KCNK3 block inactive, Kir21 block -5.9*, KCNK9 inh-1 inactive, hERG ctr 70%*, KCNK9 inh-2 inactive and Kir21 ephys inh inactive.
`CCOc1ccc(NC(=O)CSc2nnc(C3CC3)n2C)cc1` gave KCNQ1 block inactive, hERG rescue -5, KCNQ1 pot inactive, KCNK3 block inactive, Kir21 block -1.1 and KCNK9 inh-1 inactive.
`COC(=O)c1ccccc1NC(=O)COC(=O)c1ccccc1N=Nc1ccc(N(C)C)cc1` gave KCNQ1 block inactive, hERG rescue -4, KCNQ1 pot inactive, KCNK3 block inactive, Kir21 block -0.72 and KCNK9 inh-1 inactive.
`C#CCNC(=O)C1=C[C@@H](c2ccc(C#C)cc2)C[C@@H](OCc2ccc(CO)cc2)O1` gave KCNQ1 block inactive, hERG rescue -11, KCNQ1 pot inactive, KCNK3 block inactive, Kir21 block -6.3*, KCNK9 inh-1 inactive, hERG ctr inactive, KCNK9 inh-2 inactive and Kir21 ephys inh 6.4%*.
`O=C(CCCN1CCC(O)(c2ccc(Cl)cc2)CC1)c1ccc(F)cc1` gave KCNQ1 block inactive, KCNQ1 pot inactive, KCNK3 block inactive, Kir21 block -5.5*, KCNK9 inh-1 inactive, KCNK9 inh-2 inactive and Kir21 ephys inh 55%*.
Screening O=C(COC(=O)c1cc[n+]([O-])cc1)Nc1cccc(Br)c1 returned KCNK3 block inactive.
`CSc1ccc(CNCC(O)c2ccccc2)cc1` (stereo unspecified) gave KCNQ1 block inactive, hERG rescue -6, KCNQ1 pot inactive, KCNK3 block inactive, Kir21 block -6.2*, KCNK9 inh-1 inactive, hERG ctr inactive, KCNK9 inh-2 inactive and Kir21 ephys inh 54%*.
COc1ccc(Cl)cc1Nc1nc(-c2sc(NC(=O)C(C)(C)C)nc2C)cs1 was read as KCNQ1 block inactive, hERG rescue -5, KCNQ1 pot inactive, KCNK3 block inactive, Kir21 block 0.79 and KCNK9 inh-1 inactive.
For Cc1ccc2nc(NCc3ccccc3)[nH]c2c1 the results were KCNQ1 block inactive, hERG rescue -21, KCNQ1 pot inactive, KCNK3 block inactive, Kir21 block -10*, KCNK9 inh-1 inactive, hERG ctr inactive, KCNK9 inh-2 31%* and Kir21 ephys inh 72%*.
Screening CC(C)CCn1nnnc1CN1CCN(C(c2ccccc2)c2ccccc2)CC1 returned KCNQ1 block inactive, hERG rescue -11, KCNQ1 pot inactive, KCNK3 block inactive, Kir21 block -1.2 and KCNK9 inh-1 inactive.
For O=C(CN1CCN(Cc2ccc(Cl)cc2)CC1)N1CCc2ccccc21 the results were KCNQ1 block inactive, hERG rescue -5, KCNQ1 pot inactive, KCNK3 block inactive, Kir21 block -9.5*, KCNK9 inh-1 inactive, hERG ctr inactive, KCNK9 inh-2 inactive and Kir21 ephys inh 16%*.
`CCN(CC(=O)Nc1c(F)cccc1F)C(=O)CNC(=O)c1ccc(Br)o1` gave KCNQ1 block inactive, hERG rescue -15, KCNQ1 pot inactive, KCNK3 block inactive, Kir21 block -0.47 and KCNK9 inh-1 inactive.
`COc1ccc(C(=O)COc2cccc(NC(=O)c3ccco3)c2)cc1` gave KCNQ1 block inactive, hERG rescue -15, KCNQ1 pot inactive, KCNK3 block inactive, Kir21 block 0.76 and KCNK9 inh-1 inactive.
Screening OC(CNCCc1ccccc1)c1ccccc1 (stereo unspecified) returned KCNQ1 block inactive, hERG rescue -1, KCNQ1 pot inactive, KCNK3 block inactive, Kir21 block -9.7*, KCNK9 inh-1 inactive, hERG ctr inactive, KCNK9 inh-2 inactive and Kir21 ephys inh 50%*.
For CCn1c(-c2c(Cl)c(C)nn2C)n[nH]c1=S the results were KCNQ1 block inactive, hERG rescue -2, KCNQ1 pot inactive, KCNK3 block inactive, Kir21 block -0.66 and KCNK9 inh-1 inactive.
O=S(=O)(c1ccc(F)cc1)N1CCCc2ccccc21 was read as KCNQ1 block inactive, hERG rescue -6, KCNQ1 pot inactive, Kir21 block -6*, KCNK9 inh-1 inactive, hERG ctr inactive, KCNK9 inh-2 inactive and Kir21 ephys inh 19%*.
For COc1ccccc1NS(=O)(=O)c1ccc(C(=O)N2CC(C)OC(C)C2)cc1 (stereo unspecified) the results were KCNK3 block inactive.
For O=C(c1cc(COc2ccc3c(c2)CCCC3)on1)N1CCCC1 the results were KCNQ1 block inactive, hERG rescue -6, KCNQ1 pot inactive, KCNK3 block inactive, Kir21 block 4.1, KCNK9 inh-1 inactive, hERG ctr inactive, KCNK9 inh-2 inactive and Kir21 ephys inh inactive.
